# Measurements taken from ChEMBL document CHEMBL4513216, “Probing the Open Global Health Chemical Diversity Library for Multistage-Active Starting Points for Next-Generation Antimalarials” (ACS Infect Dis, 2020).
# Assay: Toxicity liver stage against HepG2, at 10uM
# Type: cell-based
# Parameters: test concentration 10 uM, cell line HepG2-A16-CD81EGFP
# Conditions: human, HepG2-A16-CD81EGFP cells; read-out: INHIBITION
# Method in brief: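 Uninfected HepG2-A16-CD81EGFP cells, 3 × 10^3 per well, 1536-well, plated on prespotted compound at 10 μM final, parasite-free screening media added to match infected plates; puromycin 10 μM positive, DMSO 0.5% negative; run in parallel with 48 h PbLuc assay at 37 °C, 5% CO2; viability by CellTiter-Glo luminescence, normalized to controls.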
row,Compound,cytotoxicity at 10 µM
1,Cc1cc2[nH]c(=O)c(=O)[nH]c2cc1S(=O)(=O)NC1CCC(C)CC1 (stereo not drawn),-10.5%
2,Oc1ccc(N2CCN(Cc3cc4c(cc3Br)OCCO4)CC2)cc1,6.87%
3,CC(C)(C)c1c[nH]c([C@@H]2COCCN2C2CCC2)n1,5.99%
4,O=C(C1CCN(S(=O)(=O)N2CCCC2)CC1)N1CCC2(CC1)OCCO2,-17.9%
5,CCN1Cc2cc(F)ccc2N(C(C)=O)CCC1=O,-4.78%
6,C=Cc1ccc(CSc2nc3c(c(=O)[nH]2)CN(CCC)CC3)cc1,-4.68%
7,CN1CCCN(C(=O)c2nnn(-c3ccc(C(F)(F)F)cc3)n2)CC1,-7.37%
8,CCS(=O)(=O)N1CCc2nc(N3CCCC3)nc(N(C)C)c2CC1,14.3%
9,O=C(CC1CC1)N1CCCn2c(nnc2Cn2cccc2)C1,10.7%
10,CC(C)CN1C[C@H]2CCN(C(=O)C3CCCO3)CC[C@H]2S1(=O)=O (stereo partly drawn),19.3%
11,CC1CCN(c2ccc3c(-c4ncc(C(=O)O)s4)noc3c2)CC1,2.13%
12,CCCN1CCC2(C1)c1ccccc1S(=O)(=O)N2Cc1ccc(F)cc1 (stereo not drawn),18.3%
13,O=C(O)c1cc(-c2ccn(CC3CC3)n2)n2ccccc12,13.2%
14,Cc1cc(C(=O)N2CC[C@@H]3CO[C@@H](CN4CCCC4)[C@@H]3C2)no1,7.61%
15,CC(C)NC(=O)C1Cc2nc(-c3ccsc3)sc2N1CC1CC1 (stereo not drawn),6.61%
16,O=C(c1ccc[nH]1)N1CCN(Cc2ccncc2)c2ncccc2C1,10.1%
17,O=C(c1cnccn1)N1CCC2(CCN(Cc3ccsc3)C2)CC1,-3.33%
18,CN1CCN(C(=O)[C@@H]2C[C@@H]3CCN(c4cccc(F)c4)C[C@H]3O2)CC1,-6.22%
19,O=C(c1ccncc1)N1CCN2C[C@H](Oc3cncnc3)C[C@H]2C1,8.7%
20,CCc1nn2c(=N)c(C#N)n[nH]c2c1-c1ccc(OC)cc1,-3.73%
21,CN(Cc1ccco1)C[C@H]1OC[C@@H]2CCN(Cc3nccs3)C[C@@H]21,-5.9%
22,Cc1oncc1C(=O)N1CCC2(CC1)CC(c1ccccc1)C(=O)N2C (stereo not drawn),-14.5%

row,Compound,cytotoxicity at 10 µM
1,CCN1CCN(C(=O)C2CC(=O)N(c3cnn(C(C)C)c3)C2)CC1 (stereo not drawn),5.61%
2,CS(=O)(=O)N[C@@H]1CN(Cc2ccccc2)C[C@H]1O,-2.92%
3,CC1(c2nccs2)CCN(C(=O)CCN2CCOCC2)CC1,2.97%
4,CCCC(=O)N1CCCCC1c1nc(N(C)C)ncc1-c1cc(C)no1 (stereo not drawn),4.94%
5,CNC(=O)CCc1cc(C)nc(C2CCN(CC(=O)N(C)C)CC2)c1,2.9%
6,O=C(c1ccc(-n2cccn2)nc1)N1CCC(c2ccn[nH]2)C1 (stereo not drawn),-0.399%
7,CC(=O)N1CCN([C@@H]2CN(C(=O)c3ccccc3C)C[C@H]2O)CC1,-3.79%
8,Cc1ccsc1CN(CCCO)Cc1nc2ccccc2[nH]1,-21.3%
9,CN1CCNC(Cc2ccc(-c3ccccc3)cc2)C1=O (stereo not drawn),-41.9%
10,Cc1n[nH]c(C)c1-c1cnc(CC2CCN(C(C)C)CC2)cn1,22.3%
11,CCN(Cc1ccncc1)CC1(O)CCN(C(=O)c2ccccc2C)C1 (stereo not drawn),-22%
12,CC1CCN(CCNCc2cc(-c3ccccc3)cn3nnnc23)CC1,-20.4%
13,CCN(CC(=O)NC(C)(C)C)Cc1cccc2c1OCCO2,-18.7%
14,CC(C)N1C(=O)CN(CCOCCO)CC1(C)C,1.94%
15,Cc1ccccc1C(C)NC(=O)CN1CCN(Cc2ccc(Br)s2)CC1 (stereo not drawn),22.9%
16,CCC(C)CS(=O)(=O)NCCc1csc(N2CCCC2)n1 (stereo not drawn),1.28%
17,CC(C)NC(=O)CN(C)C(=O)c1csc(Cc2ccccc2F)n1,3.24%
18,Cc1cc(C)n(C2CCCN(C(=O)c3ccnc(N(C)C)c3)C2)n1 (stereo not drawn),1.9%
19,Cc1nnc(CN2CCCC2c2ccc3c(c2)OCCCO3)n1C (stereo not drawn),4.86%
20,CCOc1ccc(Cl)c(C(=O)N2CCCC(N3CCCC3)C2)n1 (stereo not drawn),8.29%
21,Cc1cc(C(=O)NCC2CCCC2)c(C)n1-c1cccnc1,5.69%
22,CN(C)c1ccc(C(=O)N2CCCC2c2cnn(C)c2)nn1 (stereo not drawn),-10.3%

row,Compound,cytotoxicity at 10 µM
1,CSCC(CCO)Nc1cccc(C(F)(F)F)n1 (stereo not drawn),0.515%
2,COc1ccc(NC(=O)COc2nn(C)c3nc(C)cc(C)c23)cn1,-4.36%
3,Cc1cnc(C(NC(=O)NCC2(CO)CC2)C2CC2)s1 (stereo not drawn),1.8%
4,CCN1CCCC1CN(CCN(C)C)S(=O)(=O)c1ccccc1C#N (stereo not drawn),-8.58%
5,CC(C)(C)OC(=O)N1CCC[C@H](NCC2=CCCOC2)C1,-6.93%
6,Cc1nn(C)c(C)c1OCC(=O)N1CCCC1,-10.9%
7,COCCn1cc(NC(=O)NCC2CCN(c3ccccc3)C2)cn1 (stereo not drawn),2.21%
8,CC(C)N1CCC(Nc2ccn(C)n2)C1=O (stereo not drawn),-0.794%
9,CC(C)c1nc(S(=O)(=O)N(C)c2cc(F)ccc2F)c[nH]1,13.9%
10,CC(C)(C)CC(=O)NCC(=O)Nc1ccn(CCCn2ccnc2)n1,10.6%
11,CCCN(CCC)C(=O)CN(C)Cc1cnc(C)s1,20.9%
12,CN(C(=O)CCc1nc(C2CC2)no1)c1cc(C#N)c2ccccc2n1,0.55%
13,COCCCn1ccc(NS(=O)(=O)c2cc(F)c(C)cc2F)n1,19.1%
14,CN(C)C1CCN(C(=O)NCc2ccc(Cn3cncn3)cc2)CC1,-3.6%
15,Cc1ccc(NC(=O)Cn2cc(I)cn2)cc1,9.06%
16,CN(C)C(=O)CNC(=O)Nc1cccc(Cl)c1SC(F)F,1.31%
17,NS(=O)(=O)N1CCc2ccc(NC(=O)Cc3ccc(F)cc3)cc21,-9.06%
18,O=C([C@@H]1CCS(=O)(=O)[C@@H]2CN(c3ncccn3)C[C@@H]21)N1CCOCC1,-100%
19,Cc1nc(C)c2c(n1)CCN(C(=O)C1(C#N)CC1)CC2,-102%
20,CS(=O)(=O)NC[C@]12COC[C@H]1CN(C(=O)C1CC=CC1)C2,-105%
21,O=C(c1cccs1)N1CCC2(CC1)CN(c1ccsc1)C(=O)CO2,-70.5%
22,Cc1noc(C)c1CCCNC(=O)Nc1ccc2c(c1)COC2,3.27%

row,Compound,cytotoxicity at 10 µM
1,CCCn1ncc(CN(Cc2cccnc2)Cc2ccsc2)c1C,13.1%
2,CCCc1nnc(N2CCC(N3CCCCCC3)CC2)o1,-15.3%
3,COc1cc(N2CCN(Cc3ccsc3)C(CCO)C2)nc(N)n1 (stereo not drawn),2.45%
4,Cc1ccc(-c2ncc(C(=O)N3CCN4CCCCC4C3)c(O)n2)cc1 (stereo not drawn),-7.82%
5,O=C(CCCn1ccnc1)N[C@H]1CN(C2CCCC2)C[C@@H]1C1CC1,7.69%
6,COCCn1cnnc1CN(C)c1nc(N)nc2c1CCCC2,-6.98%
7,CCCn1ccnc1CN1CCC(Oc2ccc(Cl)cc2)(C(=O)O)CC1,3.47%
8,Cc1cncc(NC(=O)c2ccc(CN3CCCC(C(N)=O)C3)cc2)c1 (stereo not drawn),0.86%
9,CC(=O)N1CCCN(C(C(=O)O)c2cccc(C)c2C)CC1 (stereo not drawn),-2.75%
10,Cc1n[nH]cc1C(=O)NCc1cccnc1N1CCc2ccccc2C1,8.81%
11,CCN(CC)CCN(C)c1nc(-c2ccc(Cl)cc2)nc2c1CNC2,1.78%
12,Nc1nc2c(c(NCC(c3cccnc3)N3CCOCC3)n1)CCNC2 (stereo not drawn),9.03%
13,CCCc1cc(C(=O)NC2CCCCNC2=O)[nH]n1 (stereo not drawn),0.828%
14,CCc1cc(C(=O)N2CCCn3nc(CCC(=O)O)cc3C2)cs1,-3.32%
15,CCOc1ccc(-c2ccnc(C3CC3)n2)cc1C(=O)O,-0.173%
16,N#Cc1ccccc1C(=O)NCCC1CN(Cc2ccco2)CCO1 (stereo not drawn),-7.25%
17,CCOc1ccnc(NCCc2nc(C)cc(=O)[nH]2)n1,-6.73%
18,Cc1cnc(NCC(C)(C)N2CCCCC2)nc1,-2.69%
19,COc1ccc2c(c1)C(C(=O)N(C)CCCc1nccn1C)CC(=O)N2 (stereo not drawn),-56%
20,Cc1ccc(-c2ccc(Cl)nn2)cc1S(N)(=O)=O,-12.3%
21,Cc1ncccc1O[C@H]1CCN(C(=O)c2cccs2)CC[C@@H]1O,0.719%
22,CCS(=O)(=O)NCCCNCc1c(C)nn(C)c1N(C)C,-9.66%

row,Compound,cytotoxicity at 10 µM
1,CC(C)(O)CN1CCN(C(=O)COCc2ccccc2Cl)CC1,-4.72%
2,CNS(=O)(=O)Cc1ccc(CNC(=O)c2cccc(C)n2)cc1,-3.79%
3,CC(=O)N(C)c1nc(CN2CCCCC2Cn2cncn2)cs1 (stereo not drawn),-5.79%
4,Cc1ccc(C(=O)NS(=O)(=O)c2cccc3cnccc23)c(=O)[nH]1,-8.16%
5,O=C(NCC1CCOC1)Nc1ccc(OCC(F)(F)F)nc1 (stereo not drawn),-5.41%
6,CCc1nc2n(n1)CC(NCC(=O)Nc1ccc(Cl)cn1)CC2 (stereo not drawn),-10.3%
7,Cc1cnn(CC2CCCN2C(=O)c2cc(Cl)ccc2F)c1 (stereo not drawn),-5.82%
8,CC(C)NC(=O)[C@H]1C[C@@H]2[C@@H](C1)OCCN2Cc1ccccn1,6.62%
9,O=C(c1ccnnc1)N1CCN(Cc2ccncc2)c2ncccc2C1,-0.201%
10,Cc1ccnc(OC[C@@]23CCO[C@@H]2CCN(c2ncccn2)C3)n1,4.86%
11,Cc1occc1C(=O)N1CCC[C@]2(C[C@@H](OCc3ccccn3)CO2)C1,-72.4%
12,Cc1noc(C)c1CN1CCN(Cc2cccnc2)c2ncccc2C1,-67.1%
13,O=C(NCc1cnc2n1CCN(Cc1nccs1)C2)c1ccno1,-104%
14,O=C1CCC2(CCCN(CCc3ccccc3)C2)N1Cc1cccnc1 (stereo not drawn),4.05%
15,CCC(C)N1Cc2c(C(=O)N3CCCC3)nn(C)c2C1 (stereo not drawn),-5.03%
16,O=C([C@H]1C[C@@H]2CCN(c3cccc(F)c3)C[C@H]2O1)N1CCCCO1,1.67%
17,O=C(c1ccco1)N1C[C@@H]2OCCN(CCN3CCCC3)[C@@H]2C1,1.54%
18,CC(C)n1nc(Cn2cccc2)c2c1CN(C1CCOCC1)C2,7.55%
19,O=C(C1CCOCC1)N1C[C@@H]2CN(Cc3ccsc3)CCO[C@@H]2C1,-77.5%
20,CN(C)[C@@H]1CCN(C(=O)NC2CCCC2)[C@H]1Cc1ccncc1,5.83%
